Results collected from several papers.
Target: SRSF protein kinase 1 (SRPK1, Homo sapiens, UniProt Q96SB4)

CCN(CC)CCNC(=O)c1c(C)[nH]c(/C=C2\C(=O)Nc3ccc(F)cc32)c1C — inhibition (enzyme activity, inhibitor; 0.3 µM): -17%
Cc1cc(-n2nc(Cc3cc(F)cc(C(F)(F)F)c3)nc2C)ccc1C(N)=O — remaining binding (cell-free assay, competition with immobilised ligand; 1 µM): 81%
FC(F)c1nc2ccccc2n1-c1nc(N2CCOCC2)nc(N2CCOCC2)n1 — remaining activity (enzyme activity, inhibitor; 10 µM): 92%
CC(=O)N1CCC(c2ccc(C(=O)NC(=N)N)cc2C(F)(F)F)CC1 — remaining binding (cell-free assay, competition with immobilised ligand; 1 µM): 86%
COc1cc2ncnc(Nc3ccc(Oc4ccccc4)cc3C)c2cc1OC — inhibition (enzyme activity, inhibitor; 1 µM): 0%
CC(C)(O)[C@H]1CC[C@H](Nc2ccc3ncc(-c4cccc(C(F)(F)F)c4)n3n2)CC1 — remaining activity (enzyme activity, inhibitor; 1 µM): 100%
Nc1nc(NC2CCCCC2)sc1C(=O)c1ccccc1 — remaining activity (enzyme activity, inhibitor; 10 µM): 93%
O=S(=O)(NC1CCC(c2cc(F)ccc2F)(S(=O)(=O)c2ccc(Cl)cc2)CC1)C(F)(F)F (stereo not drawn) — remaining binding (cell-free assay, competition with immobilised ligand; 1 µM): 100%
Nc1ncnc2occ(-c3ccc(NC(=O)Nc4cc(C(F)(F)F)ccc4F)cc3)c12 — remaining signal (cell-free assay, inhibitor; 20 µM): 59%
O=C(Nc1cnn(-c2csc(C(=O)NC3COC3)c2)c1)Nc1ccccc1Cl — remaining activity (enzyme activity, inhibitor; 5 µM): 98.7%
CN1CC(Oc2cnc(C#N)cc2-c2ccn3nc(NC(=O)C4CC4)cc3c2)C1 — inhibition (enzyme activity, inhibitor; 1 µM): -2%
CC(C)(C)c1nc(-c2cccc(NS(=O)(=O)c3c(F)cccc3F)c2F)c(-c2ccnc(N)n2)s1 — remaining activity (enzyme activity, inhibitor, radiometric; 1 µM): 105%
CO[C@H]1CC[C@H](CNc2ccc(S(=O)(=O)NC(=O)c3ccc(N4CCN(CC5=C(c6ccc(Cl)cc6)CC(C)(C)CC5)CC4)cc3Oc3cnc4[nH]ccc4c3)cc2[N+](=O)[O-])CC1 — remaining binding (cell-free assay, competition with immobilised ligand; 1 µM): 96%
Nc1nc(Nc2ccc(S(N)(=O)=O)cc2)nn1C(=O)c1c(F)cccc1F — remaining signal (cell-free assay; 0.5 µM): 86.4%
COc1cccc2c(NCc3ccccc3)nc(-n3c(N)nc4ccccc43)nc12 — inhibition (target engagement in cells, inhibitor, chemoproteomics; 20 mM): 5.7%
Nc1nc(Nc2ccccc2)sc1C(=O)c1c(F)cccc1F — remaining activity (enzyme activity, inhibitor; 10 µM): 6%
CC/C(=N\NC(=O)NCc1cccc(O)c1)c1ccc(O)c(C)c1O — inhibition (enzyme activity, inhibitor; 0.1 µM): -11.7%
Cc1cnc(NC2CCOCC2)nc1-n1cnc(C(=O)NC(CN)c2cc(F)cc(Cl)c2)c1 (stereo not drawn) — remaining activity (enzyme activity, inhibitor, radiometric; 1 µM): 96%
C=CC(=O)Nc1cc(Nc2nccc(Nc3cc(Cl)c(F)cc3C(C)(C)O)n2)c(OC)cc1N1CC[C@@H](N(C)C)C1 — inhibition (enzyme activity, inhibitor; 1 µM): 2%
FC(F)(F)Oc1cccc(-c2cnc3ccc(-c4ccncc4)nn23)c1 — activity vs control (enzyme activity, inhibitor, radiometric; 5 µM): 96%
O=C(Nc1ccc(Oc2ccc(F)cc2)cc1)N1CCc2ncccc2[C@H]1c1ccc(F)cc1 — remaining binding (cell-free assay, competition with immobilised ligand; 1 µM): 94%
Cc1ccc(NC(=O)c2ccc(CN3CCN(C)CC3)cc2)cc1Nc1nc(-c2cccnc2)cs1 — remaining signal (cell-free assay; 0.5 µM): 98.9%
CCCS(=O)(=O)Nc1ccc(F)c(C(=O)c2c[nH]c3ncc(-c4ccc(Cl)cc4)cc23)c1F — inhibition (enzyme activity, inhibitor; 1 µM): < 10%
COc1cc(Nc2cnc(C#N)c(O[C@H](C)CN(C)C)n2)ncc1-c1cnn(C)c1 — remaining activity (enzyme activity, inhibitor, radiometric; 10 µM): 88%
Cc1cc(NC(=O)c2cccc3cc(-c4cccc5[nH]nc(N)c45)ccc23)ccc1F — activity vs control (enzyme activity, inhibitor; 0.1 µM): 98%
CN(C)c1ncnc(-c2ccc3nc(Nc4cc(CN5CCN(C(=O)CC(F)(F)F)CC5)ccn4)[nH]c3c2)c1Cl — remaining binding (cell-free assay, competition with immobilised ligand; 1 µM): 47%
O=C1Nc2ccc(Cl)cc2C1=Cc1cc(Cl)c(O)c(Cl)c1 — remaining signal (cell-free assay; 0.5 µM): 106%
O=C(NCCCC1CCCCC1)c1ccc(CNC(=O)c2cnn(-c3ccccc3)c2C(F)(F)F)cc1 — remaining binding (cell-free assay, competition with immobilised ligand; 0.1 µM): 95%
CNC(=O)c1cc(Oc2ccc(NC(=O)Nc3ccc(Cl)c(C(F)(F)F)c3)cc2)ccn1 — inhibition (enzyme activity, inhibitor; 10 µM): 6%
Cc1c[nH]c2nccc(Oc3c(F)cc(Nc4cc(Cl)nc(N)n4)cc3F)c12 — remaining binding (cell-free assay, competition with immobilised ligand; 0.1 µM): 100%
O=C1NC(=O)c2cc(Nc3ccc(F)cc3)c(Nc3ccc(F)cc3)cc21 — remaining signal (cell-free assay; 0.5 µM): 102%
Cc1ccc(Nc2nccc(N(C)c3ccc4c(C)n(C)nc4c3)n2)cc1S(N)(=O)=O — inhibition (enzyme activity, inhibitor; 10 µM): -3%
CCOc1cc(-c2nncn2C)ccc1Nc1ncc2cc(C)nc(NCC(C)(C)C)c2n1 — inhibition (enzyme activity, inhibitor, FRET; 1 µM): < 15%
